MrgX1 allo act = human MrgX1 positive allosteric modulation, primary screen. Q96LB2. MrgX1-HEK293, Fluo-4 calcium flux, FDSS; stronger effect = higher value. B-score at 10 µM. actives 0.63% (n = 310,000). AID 588675;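 active = plate-corrected calcium response at least 3 library SD above typical, normal starting fluorescence, not activating the receptor alone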;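 note: compound read alongside a low EC10 to EC30 dose of BAM8-22 agonist; peak minus trough fluorescence over baseline measured at the second addition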
Target sequence (Q96LB2 whole entry, looked up): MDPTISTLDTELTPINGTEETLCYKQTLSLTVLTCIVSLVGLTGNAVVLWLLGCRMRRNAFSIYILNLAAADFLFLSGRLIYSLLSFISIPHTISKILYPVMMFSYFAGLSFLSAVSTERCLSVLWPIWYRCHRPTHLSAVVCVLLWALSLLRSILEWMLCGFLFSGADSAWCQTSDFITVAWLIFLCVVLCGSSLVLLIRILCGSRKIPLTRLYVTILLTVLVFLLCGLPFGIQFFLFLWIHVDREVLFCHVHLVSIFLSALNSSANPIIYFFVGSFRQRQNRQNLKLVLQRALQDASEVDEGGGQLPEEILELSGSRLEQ
RGS4 block = inhibitors of human RGS4; P49798; HEK293 M3R/RGS4 inducible, Fluo-4 calcium flux; stronger effect = higher value; triggered by carbachol at its EC20; B-score at 10 µM; actives 0.45% (n = 310,000); AID 463165;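 active = B-score, a plate-corrected calcium signal, over three deviations above library mean, with baseline fluorescence within five deviations of library mean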;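 note: RGS4 expression induced by doxycycline in cells with stable M3 receptor; B-score is computed from the integrated fluorescence ratio over baseline after carbachol; higher B-score means a larger calcium signal and so more RGS4 inhibition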
Target sequence (P49798 whole entry, looked up): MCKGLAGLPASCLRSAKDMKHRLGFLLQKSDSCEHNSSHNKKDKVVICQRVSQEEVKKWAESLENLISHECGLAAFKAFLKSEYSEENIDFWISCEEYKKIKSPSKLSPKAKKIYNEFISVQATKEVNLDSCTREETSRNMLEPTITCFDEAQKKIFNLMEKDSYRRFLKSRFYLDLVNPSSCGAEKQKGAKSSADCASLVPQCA
RGS4 pot = RGS4 potentiation or activation | AID 463111 | B-score at 10 µM | actives 0.92% (n = 310,000) | HEK293 M3R/inducible RGS4, carbachol calcium flux Fluo4; stronger effect = lower value;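 active = B-score of the integrated calcium signal more than 4 SD below the library mean, with starting fluorescence not abnormally high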;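 note: negative B-score means reduced calcium response which marks RGS4 activation or potentiation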
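Assay system: Inducible-RGS4 HEK293 cells carrying M3 receptor | Schedule: Compound preincubation 20 min at room temperature before agonist | Signal: Kinetic calcium fluorescence imaging with Fluo4-AM dye, 2 µM | Read-out basis: B score from integrated fluorescence ratio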
MrgX1 antag = antagonists of human MrgX1 receptor; B-score at 10 µM; MRGX1-HEK293 calcium flux, Fluo-4, BAM8-22 antagonism; stronger effect = lower value; actives 1.3% (n = 310,000); AID 588676; Q96LB2;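 active = calcium-response B-score plate-corrected more than 3 library SD below zero, starting fluorescence within 5 deviations, no agonist response on first addition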;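 note: peak minus trough fluorescence over baseline after final BAM8-22 challenge near maximal dose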
MrgX1 ag = agonists of human MrgX1 receptor; Q96LB2; MrgX1-HEK293 cells, Fluo-4 calcium fluorescence, agonist mode; stronger effect = higher value; B-score at 10 µM; actives 0.44% (n = 310,000);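 active = calcium response B-score plate-corrected fluorescence ratio at least 3 library SD, with starting fluorescence B-score inside 5 SD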
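System: HEK293 cells stably expressing human MrgX1 receptor; Dosing: test compound in the initial addition of three; Schedule: overnight plating, then 30 min 37 °C plus 30 min room-temperature dye loading; Detection: kinetic calcium dye fluorescence, Fluo-4 NW; Controls: per-plate positive and negative controls for Z′ factor.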
MrgX1 ag confirm = reconfirmed activator of human MrgX1 receptor signaling. shares compounds with MrgX1 ag. MrgX1-HEK293, Fluo-4 calcium fluorescence, FDSS. activation, % at 10 µM. actives 78% (n = 600);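 active = calcium signal rise, corrected for plate position, at least 3 library SD high, with starting brightness within 5 such deviations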
HEK293 Ca flux = activity in parental HEK293 cells lacking MrgX1; shares compounds with MrgX1 antag; fluorescence ratio F(max-min)/F0 at 10 µM; Fluo-4 calcium fluorescence, FDSS; actives 2% (n = 4,000);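 active = duplicate-averaged calcium fluorescence ratio at least three times the standard deviation of buffer wells, a nonspecific response in parental cells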
HEK293 Ca counter = activity in parental HEK293 cells without MrgX1. shares compounds with MrgX1 antag. parental HEK293 calcium flux, Fluo-4 fluorescence ratio; stronger effect = higher value. fluorescence ratio F(max-min)/F0 at 10 µM. AID 624114. actives 0.4% (n = 4,000);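 active = calcium fluorescence ratio, averaged over duplicates, at least 3 SD of the buffer-well ratio, meaning a nonspecific response in receptor-free cells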;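 note: untransfected parental HEK293 lacking MrgX1 used as counterscreen for MrgX1 allosteric activators; fluorescence change taken during the second addition on a kinetic imager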
HEK293 Ca cntr2 = MrgX1 activator counter-screen hit in parental HEK293 cells; shares compounds with MrgX1 antag; Fluo-4 calcium fluorescence (FDSS); stronger effect = higher value; fluorescence ratio F(max-min)/F0 at 10 µM; actives 8.7% (n = 4,000); AID 624115;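 active = calcium fluorescence ratio at least three times the spread of buffer wells, meaning a non-specific response in parental cells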
Numbers stand for hits. Rows were chosen to be rich in hits. Some 3.5% of all compounds tested hit in one or more screens of this group.

`O=C(Nc1ccccc1N1CCN(C(=O)c2ccccc2)CC1)c1ccc(Cl)cc1` gave MrgX1 allo act inactive, RGS4 block inactive, RGS4 pot inactive, MrgX1 antag inactive and MrgX1 ag inactive.
O=[N+]([O-])c1ccc(Oc2ccc(S(=O)(=O)Nc3ccccc3)cc2)cc1 was read as MrgX1 allo act inactive, RGS4 block inactive, RGS4 pot inactive, MrgX1 antag inactive and MrgX1 ag inactive.
`O=C(c1ccc(Cl)cc1)N1CCCOC1` gave MrgX1 allo act inactive, RGS4 block inactive, RGS4 pot inactive, MrgX1 antag inactive, MrgX1 ag 50, MrgX1 ag confirm inactive, HEK293 Ca flux inactive, HEK293 Ca counter inactive and HEK293 Ca cntr2 inactive.
`C/C(=N\NC(=O)CCC(=O)NCc1ccccc1)c1ccco1` gave MrgX1 allo act inactive, RGS4 block inactive, RGS4 pot inactive, MrgX1 antag inactive and MrgX1 ag inactive.
For COc1ccc(Cl)cc1NC(=O)CSc1nnc(Cc2ccc(C)cc2)c(=O)[nH]1 the results were MrgX1 allo act inactive, RGS4 block inactive, RGS4 pot inactive, MrgX1 antag inactive, MrgX1 ag 36, MrgX1 ag confirm 160%, HEK293 Ca flux inactive, HEK293 Ca counter inactive and HEK293 Ca cntr2 inactive.
`O=C(NCC1CCCO1)c1csc(Nc2cccc3ccccc23)n1` (stereo not drawn) gave MrgX1 allo act inactive, RGS4 block inactive, RGS4 pot inactive, MrgX1 antag inactive and MrgX1 ag inactive.
Screening Oc1c(Cl)cc(Cl)cc1/C=N/Nc1ncc(Br)cn1 returned MrgX1 allo act inactive, RGS4 block inactive, RGS4 pot inactive, MrgX1 antag inactive and MrgX1 ag inactive.
Screening COc1cc(/C=C/C(=O)CC(=O)/C=C/c2ccc(O)c(OC)c2)ccc1O returned MrgX1 allo act inactive, RGS4 block inactive, RGS4 pot inactive, MrgX1 antag inactive, MrgX1 ag 143, MrgX1 ag confirm inactive, HEK293 Ca flux 0.033, HEK293 Ca counter inactive and HEK293 Ca cntr2 212.
Cc1ccc(-c2n[nH]c(=O)c3ccccc23)cc1S(=O)(=O)NCC1CCCO1 (stereo not drawn) was read as MrgX1 allo act inactive, RGS4 block inactive, RGS4 pot inactive, MrgX1 antag inactive, MrgX1 ag 40, MrgX1 ag confirm 174%, HEK293 Ca flux inactive, HEK293 Ca counter inactive and HEK293 Ca cntr2 inactive.
Screening Cc1ccccc1NC(=O)CCN1CCN(Cc2ccccc2)CC1 returned MrgX1 allo act inactive, RGS4 block inactive, RGS4 pot inactive, MrgX1 antag inactive and MrgX1 ag inactive.
For CC12COC3(C(=O)Nc4nccs4)CC1CCC32C (stereo not drawn) the results were MrgX1 allo act inactive, RGS4 block inactive, RGS4 pot inactive, MrgX1 antag inactive and MrgX1 ag inactive.
Screening Cc1nc(Nc2ccc(S(N)(=O)=O)cc2)sc1C(=O)Nc1ccccc1 returned MrgX1 allo act inactive, RGS4 block inactive, RGS4 pot inactive, MrgX1 antag inactive, MrgX1 ag 32, MrgX1 ag confirm 227%, HEK293 Ca flux inactive, HEK293 Ca counter inactive and HEK293 Ca cntr2 inactive.
For CCOC(=O)CSc1nc(-c2ccncc2)ccc1C#N the results were MrgX1 allo act inactive, RGS4 block inactive, RGS4 pot inactive, MrgX1 antag inactive, MrgX1 ag 29, MrgX1 ag confirm 150%, HEK293 Ca flux inactive, HEK293 Ca counter inactive and HEK293 Ca cntr2 inactive.
For Cc1csc(SC(C)C(=O)NCC2CCCCC2)n1 (stereo not drawn) the results were MrgX1 allo act inactive, RGS4 block inactive, RGS4 pot inactive, MrgX1 antag inactive and MrgX1 ag inactive.
`Cc1cc(C)cc(NC(=O)Nc2ccc(N3CCCCC3)cc2)c1` gave MrgX1 allo act inactive, RGS4 block inactive, RGS4 pot inactive, MrgX1 antag inactive, MrgX1 ag 29.9, MrgX1 ag confirm inactive, HEK293 Ca flux inactive, HEK293 Ca counter inactive and HEK293 Ca cntr2 inactive.
`Cc1ccc(S(=O)(=O)N2CCOC23CCN(S(=O)(=O)c2c(C)cc(C)cc2C)CC3)cc1` gave MrgX1 allo act inactive, RGS4 block inactive, RGS4 pot inactive, MrgX1 antag inactive and MrgX1 ag inactive.
For CS(=O)(=O)c1nc(-c2ccccc2)cc(C(F)(F)F)n1 the results were MrgX1 allo act inactive, RGS4 block inactive, RGS4 pot inactive, MrgX1 antag inactive, MrgX1 ag 37.6, MrgX1 ag confirm 183.6%, HEK293 Ca flux inactive, HEK293 Ca counter inactive and HEK293 Ca cntr2 inactive.
`Cc1cc(C)nc(/N=C(\N)Nc2ccc(CC(=O)OC(C)C)cc2)n1` gave MrgX1 allo act inactive, RGS4 block inactive, RGS4 pot inactive, MrgX1 antag inactive, MrgX1 ag 143, MrgX1 ag confirm 424.4%, HEK293 Ca flux inactive, HEK293 Ca counter inactive and HEK293 Ca cntr2 90.
`Cn1c(=O)c(C(=O)CN2CCN(S(=O)(=O)c3ccccc3)CC2)c(N)n(Cc2ccccc2)c1=O` gave MrgX1 allo act inactive, RGS4 block inactive, RGS4 pot inactive, MrgX1 antag inactive, MrgX1 ag 38.3, MrgX1 ag confirm 170.5%, HEK293 Ca flux inactive, HEK293 Ca counter inactive and HEK293 Ca cntr2 45.6.
CCOC(=O)C1=C(CSc2nc3c(cc2C#N)CN(C)CC3)OC(N)=C(C#N)C1c1ccccc1 (stereo not drawn) was read as MrgX1 allo act inactive, MrgX1 antag inactive and MrgX1 ag inactive.
O=c1c2cc(Cl)ccc2nc(-c2ccc(Cl)c(Cl)c2)n1O was read as MrgX1 allo act inactive, RGS4 block inactive, RGS4 pot -7.68, MrgX1 antag inactive, MrgX1 ag 151, MrgX1 ag confirm 718.9%, HEK293 Ca flux inactive, HEK293 Ca counter inactive and HEK293 Ca cntr2 122.
`CC1(C)CC(=O)C(C(C2=C(O)CC(C)(C)CC2=O)c2ccc(Cl)c([N+](=O)[O-])c2)C(=O)C1` (stereo not drawn) gave MrgX1 allo act inactive, RGS4 block inactive, RGS4 pot inactive, MrgX1 antag inactive, MrgX1 ag 91, MrgX1 ag confirm inactive, HEK293 Ca flux inactive, HEK293 Ca counter inactive and HEK293 Ca cntr2 inactive.
For CN(C(=O)CS(=O)(=O)c1cccc(Cl)c1)c1ccccc1 the results were MrgX1 allo act inactive, RGS4 block inactive, RGS4 pot inactive, MrgX1 antag inactive and MrgX1 ag inactive.
COc1c(C)cc(S(=O)(=O)NCc2ccccn2)c(C)c1C was read as MrgX1 allo act inactive, RGS4 block inactive, RGS4 pot inactive, MrgX1 antag inactive and MrgX1 ag inactive.

Bioassay records (PubChem BioAssay)
